OXTR potentiate = human OXTR potentiation; AID 2445; activation, % at 3 µM; 0.061% of 320,000 active; CHO-OTR cells, Fluo-8 calcium fluorescence, potentiator mode; 0% = oxytocin EC15, 100% = EC100; P30559;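 active = activation above that plate's cutoff, the mean activation of tested compounds plus 3 SD, cut at about 6.6% in these data, passing the limit was not always enough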;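 note: 100% uses oxytocin at 75 nM as the full agonist control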
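Assay system: CHO cell line stably expressing human OTR. Reagent: EC15 oxytocin agonist. Dosing: single dose, 3.0 µM nominal final compound concentration. Timing: compound 6 min at room temperature before oxytocin, 100 s read. Signal: kinetic Fluo-8 calcium fluorescence. Controls: oxytocin EC15 low and EC100 high.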
OX1R antag-1 = blocks the human orexin 1 receptor; OX1R-expressing cells, FRET antagonist read-out; AID 485270; 1.8% of 330,000 active; inhibition, % at 6.6 µM; O43613; in the data active = inhibition mostly above about 38%, no sharp cut-off; inactive = mostly below about 40%;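 note: 0% = agonist challenge alone and 100% = reference antagonist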
OX1R antag-2 = blocks the human orexin 1 receptor; CHO/OX1R cells, Fluo-8 calcium fluorescence, orexin A; inhibition, % at 5 µM; 0.43% of 330,000 active; AID 434989;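 active = inhibition above its plate's threshold, mean inhibition of all tested compounds on the plate plus 3 SD, cut at about 37% in these data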;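 note: 0% = orexin A challenge wells and 100% = SB-334867-A antagonist wells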
CHO parental Ca = counter-screen: ATP calcium response change in parental CHO cells | parental CHO-K1, ATP-induced calcium, Fluo-8 fluorescence | inhibition, % at 5.6 µM | 0.63% of 330,000 active;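 active = inhibition above that plate's mean sample inhibition plus 3 SD, cut at about 26% in these data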;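 note: 0% = ATP-challenged DMSO wells and 100% = DMSO wells without ATP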
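Assay system: untransfected parental CHO cell line. Also added: ATP agonist challenge. Dosing: one dose, 5.6 µM nominal. Measured by: Fluo-8 fluorescence. Read-out: % inhibition. Benchmarks: ATP wells versus no-ATP DMSO wells. Repeats: no replicates.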
V1R ag counter = V1a receptor agonism, counter-screen for OXTR agonists. P37288. activation, % at 3 µM. CHO-V1R cells, Fluo-8 calcium fluorescence, agonist mode; 0% DMSO, 100% 3 nM vasopressin. 0.25% of 320,000 active. AID 2797;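 active = activation above the mean activation of all tested compounds plus 3 SD, per screening run, cut at about 20% in these data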;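 note: signal is peak over basal fluorescence ratio across a 100 second FLIPR read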
Target sequence (P37288 whole entry, looked up): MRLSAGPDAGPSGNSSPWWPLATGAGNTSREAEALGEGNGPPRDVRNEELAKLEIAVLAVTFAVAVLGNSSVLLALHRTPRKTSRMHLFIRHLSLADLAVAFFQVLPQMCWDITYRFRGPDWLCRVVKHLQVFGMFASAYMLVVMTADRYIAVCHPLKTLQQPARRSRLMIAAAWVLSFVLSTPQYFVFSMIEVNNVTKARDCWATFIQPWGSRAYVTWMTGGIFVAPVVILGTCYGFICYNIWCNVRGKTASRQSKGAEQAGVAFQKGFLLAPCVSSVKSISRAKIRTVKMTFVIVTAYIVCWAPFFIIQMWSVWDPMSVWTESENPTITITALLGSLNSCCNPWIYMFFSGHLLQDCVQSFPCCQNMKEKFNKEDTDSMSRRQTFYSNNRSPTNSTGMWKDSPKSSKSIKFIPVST
OXTR ag = human OXTR agonism; P30559; CHO-OTR cells, Fluo-8 calcium fluorescence; normalized: DMSO 0%, oxytocin 100%; 0.32% of 320,000 active; activation, % at 3 µM;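 active = activation above the mean of all tested compounds plus 3 SD, cutoff set per screening run, cut at about 20% in these data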;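 note: peak over basal fluorescence ratio from a 100 s FLIPR kinetic read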
OX1R Ca confirm = OX1R (human) antagonism, confirmed; shares compounds with OX1R antag-2; CHO/OX1R cells, orexin A calcium Fluo-8 fluorescence; inhibition, % at 5 µM; 38% of 1,100 active; in the data active = inhibition above about 29%;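 note: 0% = agonist challenge alone and 100% = reference antagonist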
CHO Ca counter = counter-screen for OX1R antagonists: effect in parental CHO cells | shares compounds with OX1R antag-2 | parental CHO-K1, ATP-induced calcium, Fluo-8 fluorescence | inhibition, % at 5.6 µM | 9.3% of 1,100 active;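 active = inhibition above a per-plate limit, the mean inhibition of that plate's test compounds plus 3 SD, cut at about 25% in these data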;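 note: 0% = ATP challenge with DMSO and 100% = DMSO without ATP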
OX1R HTRF conf = confirmation of human orexin 1 receptor antagonists, HTRF format; OX1R-expressing cells, HTRF antagonist assay; AID 492964; 49% of 1,800 active; inhibition, % at 6.6 µM; shares compounds with OX1R antag-1; in the data active = inhibition above about 55%;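 note: CHO cells expressing OX1R stimulated with orexin A at about EC80; 0% = agonist challenge alone and 100% = reference antagonist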
CHO-K1 HTRF = counter-screen: parental CHO-K1 HTRF response; 48% of 1,800 active; AID 493232; shares compounds with OX1R antag-1; inhibition, % at 6.6 µM; parental CHO-K1 cells, HTRF counterscreen; in the data active = inhibition above about 17%;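 note: 0% = agonist challenge with vehicle and 100% = vehicle alone without agonist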
An asterisk follows results filed as active; / = no result shown. Compounds with a hit are over-represented: about 2.6% of the library has one in this group of screens.

SMILES	OXTR potentiate	OX1R antag-1	OX1R antag-2	CHO parental Ca	V1R ag counter	OXTR ag	OX1R Ca confirm	CHO Ca counter	OX1R HTRF conf	CHO-K1 HTRF
CN(CC(=O)Nc1cccc(F)c1)C(=O)c1cn(-c2ccccc2)nc1-c1cccs1	-16	21	-3	-8	3	3	/	/	/	/
COc1cccc(CN(Cc2ccco2)S(=O)(=O)c2ccc(S(=O)(=O)NCc3ccccc3)cc2)c1OC	-10	60*	70*	-2	2	1	40*	-4	84*	-13
CCn1c(=O)c(C(=O)NCc2ccccc2)c(O)c2ccccc21	-3	12	-25	-11	0	-1	/	/	/	/
Cn1c(=O)c2nc3ccccc3nc2n(C)c1=O	-4	160*	13	7	0	2	/	/	92*	95*
COc1ccc(/C=C2/SC(=S)NC2=O)cc1OCc1ccccc1	-5	24	-22	-14	1	-1	/	/	/	/
CC(/C=N/NC(=O)c1cc(-c2cccs2)[nH]n1)=C\c1ccccc1	-4	88*	45*	-15	1	0	45*	-2	73*	11
COc1ccccc1C(=O)NNC(=O)c1ccc(NC(=O)CC(C)C)cc1	-7	15	-18	2	0	0	/	/	/	/
Cc1ccc(CCNC(=O)CN(c2ccc(C)cc2)S(=O)(=O)c2c(C)noc2C)cc1	-13	80*	60*	-45	0	-1	30*	-28	80*	8
COc1ccc(-c2cc3nc(-c4ccccc4)cc(N4CCC5(CC4)OCCO5)n3n2)cc1	-9	50*	67*	-9	0	0	31*	-9	68*	11
Cc1cccn2c(=O)c3cc(C(=O)NC(C)c4ccccc4)c(=N)n(CCCn4ccnc4)c3nc12 (stereo not given)	-2	23	-2	-4	0	0	/	/	/	/
Cc1cccc(C)c1NC(=O)c1ccc([N+](=O)[O-])s1	-8	46	-21	-5	1	-1	/	/	/	/
CNS(=O)(=O)c1cc2c3c(cccc3c1)C(=O)NC2=O	-2	130*	-2	-4	0	0	/	/	51	78*
CC(C(=O)Nc1ccccc1)c1ccc(-c2ccccc2)c(F)c1 (stereo not given)	-25	31	40*	13	7	7	13	23	/	/
Oc1cccc(Nc2nc(O)c(/C=C3\C=Nc4ccccc43)s2)c1	-15	18	10	17	8	2	/	/	/	/
COc1ccc(NC(=O)CSc2ncc(-c3ccc(F)cc3)n2Cc2ccco2)cc1	-12	33	6	-14	0	2	/	/	/	/
CCC1CN(S(=O)(=O)c2cc(-c3cc(C)no3)ccc2OC)c2cc(C)ccc2O1 (stereo not given)	-11	73*	63*	-28	1	-1	27	-9	86*	2
CN(c1ccccc1)S(=O)(=O)c1cccc(NC(=O)COc2cccc([N+](=O)[O-])c2)c1	-10	33*	46*	13	8	7	29	1	26	1
Cc1cc(NCCCN)nc(-c2ccccc2O)n1	-11	55*	41	6	-1	0	18	-3	22	3
CSc1nc2ccc3nc(NC(=O)c4ccccc4)sc3c2s1	-5	84*	46*	-15	0	-1	79*	-13	95*	11

Source: PubChem BioAssay (The Scripps Research Institute Molecular Screening Center)
